Columns and labels:
[1] = (§1) Inhibition of reverse transcriptase/nucleocapsid protein 7 in wild type HIV1 3B infected in human MT4 cells assessed as protection against virus-induced cytopathic effect incubated for 5 days by MTT assay; format: cell-based; details: Human immunodeficiency virus 1, 3B, MT4, 120 h
In short: (§2)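 MT-4 cells infected with HIV-1 IIIB (wild type) or RES056 (K103N/Y181C RT double mutant); 5-day incubation; viability by MTT. EC50 is the concentration giving 50% protection against virus-induced cytotoxicity. CC50 is the concentration cutting viability of mock-infected cultures by 50%. SI is CC50/EC50. Fold resistance is EC50 mutant/EC50 wild type.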

[2] = Inhibition of nucleocapsid protein 7/reverse transcriptase K103N/Y181C double mutant in HIV1 RES056 infected in human MT4 cells assessed as protection against virus-induced cytopathic effect incubated for 5 days by MTT assay; format: cell-based; details: Human immunodeficiency virus 1, RES056, MT4, 120 h; in short: as §2
[3] = Cytotoxicity in mock-infected human MT4 assessed as reduction in cell viability incubated for 5 days by MTT assay; format: cell-based; details: mock-infected MT4 cells, time 5 day
In short: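 Mock-infected MT-4 cultures were run alongside the HIV-1 IIIB and RES056 (K103N/Y181C) protection assays and incubated for 5 days. Viability was read by MTT. CC50 is the concentration that cuts viability of the mock-infected cultures by 50%.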

[4] = as §1, with “Selectivity index, ratio of CC50 for cytotoxicity in mock-infected human MT4 cells assessed as reduction in cell viability incubated for 5 days by MTT to EC50 for inhibition” for “Inhibition”; format: toxicity, cell-based; details: time 5 day, read-out: Ratio CC50/EC50; in short: as §2
[5] = Selectivity index, ratio of CC50 for cytotoxicity in mock-infected human MT4 cells assessed as reduction in cell viability incubated for 5 days by MTT to EC50 for inhibition of reverse transcriptase K103N/Y181C double mutant/nucleocapsid protein 7 in HIV1 RES056 infected in human MT4 cells assessed as protection against virus-induced cytopathic effect incubated for 5 days by MTT assay; format: toxicity, cell-based; details: time 5 day, read-out: Ratio CC50/EC50; in short: as §2
[6] = Inhibition of reverse transcriptase/nucleocapsid protein 7 in wild type HIV1 NL4-3 infected in human TZM-bl cells assessed as protection against virus-induced cytopathic effect incubated for 5 days by MTT assay; format: cell-based; details: Human immunodeficiency virus 1, NL4-3, TZM-bl, 120 h
[7] = Cytotoxicity in human TZM assessed as reduction in cell viability incubated for 5 days by MTT assay; format: cell-based; details: TZM cells, time 5 day
In short: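 Uninfected TZM-bl cells were exposed to compound in parallel with the HIV-1 NL4-3 antiviral assay. CC50 is the concentration that cuts viability by 50%. Each compound was run in at least triplicate, and values were averaged from at least four independent experiments.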

[8] = Selectivity index, ratio of CC50 for cytotoxicity in human TZM-bl assessed as reduction in cell viability incubated for 5 days by MTT to EC50 for inhibition of reverse transcriptase/nucleocapsid protein 7 in wild type HIV1 NL4-3 infected in human TZM-bl cells assessed as protection against virus-induced cytopathic effect incubated for 5 days by MTT assay; format: toxicity, cell-based; details: time 5 day, read-out: Ratio CC50/EC50
[9] = test system: Human immunodeficiency virus 1; test: Fold resistance, ratio of EC50 for inhibition of reverse transcriptase K103N/Y181C double mutant/nucleocapsid protein 7 in HIV1 RES056 infected in human MT4 cells assessed as protection against virus-induced cytopathic effect incubated for 5 days by MTT assay to EC50 for reverse transcriptase/nucleocapsid protein 7 in wild type HIV1 3B infected in human MT4 cells assessed as protection against virus-induced cytopathic effect incubated for 5 days by MTT assay; format: cell-based; details: time 5.0 day; in short: as §2
[10] = Prodrug conversion in human plasma assessed as […] measured after 10 mins at 37 degree C by LC-MS/MS analysis; format: ADME, cell-free
In short: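 Prodrug incubated in human plasma (pH 7.4 ± 0.1) at 37 °C for 1 h. Remaining prodrug and formed MT and AZT measured by LC-MS/MS, in triplicate at each time point. Decrease in prodrug plotted against MT formed over the first 10 min with a linear fit.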

[11] = Prodrug conversion in human plasma assessed as enzyme-mediated drug hydrolysis measured after 10 mins at 37 degree C by LC-MS/MS analysis

SMILES | EC50 [1] | EC50 [2] | CC50 at 120 h [3] | selectivity ratio at 120 h [4] | selectivity ratio at 120 h [5] | EC50 [6] | CC50 at 120 h [7] | selectivity ratio at 120 h [8] | Ratio EC50 [9] | Drug metabolism [10] | Drug metabolism [11]
Cc1cn([C@H]2C[C@H](N=[N+]=[N-])[C@@H](CO)O2)c(=O)[nH]c1=O [ZIDOVUDINE] | 11 nM | 1200 nM | > 7480 nM | > 645 | > 6.25 | 16 nM | > 374 nM | > 23.4 | – | – | –
Cc1cn([C@H]2C[C@H](N=[N+]=[N-])[C@@H](COC(=O)CCCC(=O)OCSc3ccccc3C(=O)NCCC(N)=O)O2)c(=O)[nH]c1=O | – | – | > 202000 nM | – | – | – | > 1620 nM | – | – | – | –
NC(=O)CCNC(=O)c1ccccc1S | 5260 nM | 7940 nM | 332000 nM | 63 | 41.9 | 2360 nM | 82500 nM | > 34.9 | 1.5 | – | –
Cc1cn([C@H]2C[C@H](N=[N+]=[N-])[C@@H](COC(=O)CC(C)(C)CC(=O)OCSc3ccccc3C(=O)NCCC(N)=O)O2)c(=O)[nH]c1=O | – | – | > 194000 nM | – | – | – | > 1550 nM | – | – | – | –
Cc1cn([C@H]2C[C@H](N=[N+]=[N-])[C@@H](COC(=O)CC(C)CC(=O)OCSc3ccccc3C(=O)NCCC(N)=O)O2)c(=O)[nH]c1=O (stereo partly specified) | – | – | > 198000 nM | – | – | – | > 1580 nM | – | – | – | –
Cc1cn([C@H]2C[C@H](N=[N+]=[N-])[C@@H](COC(=O)CCCCC(=O)OCSc3ccccc3CNCCC(N)=O)O2)c(=O)[nH]c1=O | 42 nM | 1330 nM | > 198000 nM | > 4660 | > 149 | 308 nM | > 1580 nM | > 4.76 | 31.6 | Metabolite_Detected | 100%
Cc1cn([C@H]2C[C@H](N=[N+]=[N-])[C@@H](COC(=O)CCC(=O)OCSc3ccccc3C(=O)NCCC(N)=O)O2)c(=O)[nH]c1=O | – | – | 124000 nM | – | – | – | > 1660 nM | – | – | – | –

From ChEMBL document CHEMBL4725263, “Discovery of potential dual-target prodrugs of HIV-1 reverse transcriptase and nucleocapsid protein 7” (Bioorg Med Chem Lett, 2020)
